From PubChem
Rows were chosen to be rich in hits. Some 1.9% of all compounds tested hit in one or more screens of this group.
CHRM5 agonist: agonists of human muscarinic M5 receptor (CHRM5) | CHO-K1 hM5 cells, Fluo-8 calcium fluorescence; 0% DMSO wells, 100% maximal acetylcholine response | activation, % at 3 µM | 360,000 compounds, 0.19% hits;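 active means activation above the run's mean over test compounds plus 3 SD, cut at about 23% in these data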;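 further: signal is peak over basal fluorescence ratio across the kinetic read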
Target sequence (P08912 whole entry, looked up): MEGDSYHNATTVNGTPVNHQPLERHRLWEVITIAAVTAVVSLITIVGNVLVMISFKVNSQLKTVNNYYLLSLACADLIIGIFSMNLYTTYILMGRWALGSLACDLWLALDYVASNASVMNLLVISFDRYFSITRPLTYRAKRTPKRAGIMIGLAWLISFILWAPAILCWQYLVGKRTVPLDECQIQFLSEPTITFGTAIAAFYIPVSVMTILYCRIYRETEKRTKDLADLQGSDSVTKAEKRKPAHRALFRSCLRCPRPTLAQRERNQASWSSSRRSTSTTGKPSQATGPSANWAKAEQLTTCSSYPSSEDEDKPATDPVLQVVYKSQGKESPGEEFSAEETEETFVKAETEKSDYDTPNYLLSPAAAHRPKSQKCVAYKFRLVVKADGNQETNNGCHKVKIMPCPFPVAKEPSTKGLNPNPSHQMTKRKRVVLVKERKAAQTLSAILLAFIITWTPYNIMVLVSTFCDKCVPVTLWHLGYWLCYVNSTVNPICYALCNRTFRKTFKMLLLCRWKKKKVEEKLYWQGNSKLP
CHRM4 antagonist: antagonists of human muscarinic M4 receptor (CHRM4) | CHO-hM4 cells, ACh EC80, Fluo-8 calcium fluorescence | 360,000 compounds, 0.73% hits | AID 624125 | P08173 | inhibition, % at 3 µM;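 active means inhibition above its plate's cutoff, the mean inhibition of sample wells plus 3 SD, cut at about 27% in these data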
CHRM4 agonist: agonists of human muscarinic M4 receptor (CHRM4); P08173; activation, % at 3 µM; 360,000 compounds, 0.14% hits; CHO-K1 hM4/Gqi5, Fluo-8 calcium fluorescence; vehicle 0%, full acetylcholine response 100%;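 active means activation above the run mean over all test wells plus 3 SD, cut at about 32% in these data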;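 further: peak over basal fluorescence ratio per well then scaled between controls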
M5 antag: CHRM5 antagonism in calcium assay; inhibition, % at 3 µM; AID 624040; P08912; 360,000 compounds, 0.59% hits; CHO-hM5 cells, Fluo-8 calcium fluorescence, ACh EC80;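 active means inhibition above a per-plate cutoff, the mean of that plate's test compounds plus 3 SD, cut at about 27% in these data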
CHRM4 PAM: positive allosteric modulators of human muscarinic M4 receptor; CHO-K1 hM4/Gqi5, Fluo-8 calcium fluorescence, ACh EC20; 0% = ACh EC20, 100% = maximal ACh; AID 624126; 360,000 compounds, 0.4% hits; activation, % at 3 µM;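 active means activation above its plate's cutoff, the mean activation of sample wells plus 3 SD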
CHRM5 PAM: CHRM5 positive allosteric modulation; 360,000 compounds, 0.3% hits; CHO-K1 hM5, Fluo-8 calcium, ACh EC20 PAM; 0% = ACh EC20, 100% = ACh EC100; activation, % at 3 µM; P08912;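 active means activation above the run cutoff, the mean activation of all test compounds plus 3 SD, cut at about 18% in these data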
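system = human M5 receptor in CHO-K1 cells | compound = one concentration, 3 µM final (nominal) | schedule = Post-acetylcholine fluorescence recording 140 s | signal = Fluo-8 calcium dye fluorescence, kinetic read | benchmarks = low control EC20 acetylcholine (0%), high control EC100 acetylcholine (100%) | repeats = singlicate, one well per test compound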
Of the large screens only hits and unclear results are named; the others gave an inactive call.

O=C(Nc1cccc(C(F)(F)F)c1)N1CCC(c2nc(-c3ccc(F)cc3)no2)CC1	CHRM4 antagonist 51, M5 antag 39
CCCCCCCCN1C(=O)[C@H](CC(=O)N2CCSCC2)C[C@@]2(C(=O)OC)CC(C)(C)CC=C12	none
O=C(CSC1=NS(=O)(=O)c2cc(F)ccc2N1)NCc1ccccc1Cl	none
Cc1ccc(NC(=O)COC(=O)CCc2nc3ccccc3c(=O)[nH]2)c(Br)c1	CHRM4 PAM 25
O=C(/C=C/[C@H]1O[C@@H](n2ccc(=O)[nH]c2=O)[C@H](O)[C@@H]1O)NCc1cccc2ccccc12	none
CN1CCN(NC(=O)c2ccc(Cl)cc2Cl)CC1	none
O=C(c1ccc(Cl)cc1)C1CCCN(Cc2ccc(Oc3ncccn3)cc2)C1 (stereo unspecified)	CHRM4 antagonist 44
CC1CCCCC12NC(=O)N(CC(=O)Nc1ccccc1N1CCOCC1)C2=O (stereo unspecified)	none
COc1cc(C)ccc1S(=O)(=O)N1CCN(C23CC4CC(CC(C4)C2)C3)CC1	CHRM4 antagonist 88.6
CC(C)(C)n1nc2c(c1NC(=O)c1ccc(S(=O)(=O)N3CCCCC3)cc1)CS(=O)C2 (stereo unspecified)	CHRM5 PAM 31.5
O=C(Nc1ccc(Cl)cc1)Nc1nnc(CSCc2ccccc2)s1	CHRM4 PAM 29.1
CC1CCCC(C)N1C(=O)CN1C(=O)C(C)(C)Oc2ccc(C(=O)NC3CCCC3)cc21 (stereo unspecified)	CHRM4 antagonist 26
Cc1ccn2c(NCc3ccccc3)c(-c3cccc(SC4CCCCC4)c3)nc2c1	none
COc1ccc(-c2csc(NC(=O)c3c(OC)cccc3OC)n2)cc1	none
COC(=O)Cc1ccc(OC2(C)CCN(Cc3ccc(-c4ccccn4)cc3)C2)cc1 (stereo unspecified)	CHRM4 antagonist 34
COc1ccc(C(C#N)=Cc2ccc(N(C)CCC#N)cc2)cc1	M5 antag 28
Fc1cccc(F)c1-n1c(CN2CCCC2)csc1=S	CHRM4 antagonist 68.1
CCOc1ccc(/C=N\NC(=O)CC(=O)NCCc2ccccc2)cc1	none
Cc1nn(C)c(C)c1CN(C(=O)C1CCC(=O)N(C2CCCCCC2)C1)C(C)C (stereo unspecified)	none
Cc1ccccc1C(=O)NC1CCN(Cc2nnnn2C2CCCC2)CC1	CHRM5 PAM 31.6
CCOC(=O)c1c(NC(=O)COC)sc(C)c1C	none
Cc1ccc(Cl)cc1N1CCN(C(=O)C2CCN(S(=O)(=O)c3cccnc3)CC2)CC1	none
CCOC(=O)C1(CCCc2ccccc2)CCN(C2CCN(C(C)=O)CC2)CC1	M5 antag 30
Cc1nnc(SCc2nnc(-c3cccs3)o2)n1Cc1ccccc1	none
CNc1cc(C)nc(N2CCOCC2)n1	M5 antag 29
CCCCCC(=O)Nc1cc(S(=O)(=O)N2CCCCC2)ccc1N1CCOCC1	none
CC(=O)Nc1ccc(CN2CCN(C3CCCCC3)C(CCO)C2)cc1 (stereo unspecified)	none
Cc1ccc(SCC(=O)O/N=C(\N)c2cccnc2)cc1	none
COc1ccc(-c2csc(NC(=O)c3ccccc3NS(=O)(=O)c3ccc(C)cc3)n2)cc1	M5 antag 32.9
CN=c1scc(-c2c[nH]c3ccccc23)n1C	none
COc1cc(C(=O)COC(=O)c2cc([N+](=O)[O-])ccc2N2CCOCC2)ccc1OC(F)F	CHRM4 antagonist 28.2
O=C(NCc1cccnc1)c1ccc(S(=O)(=O)N2CCCCC2)cc1	none
COc1cc(/C=N/N2C(=O)C3C4c5ccccc5C(c5ccccc54)C3C2=O)ccc1O (stereo unspecified)	CHRM5 PAM 33
Cn1nc(C(F)(F)F)c(-c2cccc(C(F)(F)F)c2)c1NC(=O)Nc1ccc(F)cc1	M5 antag 34.3
CCCCn1c(N)c(N(CC)C(=O)c2cc(CC)c(C)s2)c(=O)[nH]c1=O	none
CCOc1nc(-c2ccccc2)ccc1-c1noc(COC)n1	CHRM5 PAM 18
